# Target: Growth hormone secretagogue receptor type 1 (Homo sapiens, UniProt Q92847)
# Assay: Inhibition of ghrelin binding to Growth hormone secretagogue receptor expressed in BHK cells
# Format: cell-based
# Procedure, shortened: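 Competition binding against ¹²⁵I-ghrelin at the human GHS receptor expressed in BHK cells. Values are displacement of the radiolabelled ghrelin tracer by the test compounds.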
# Growth hormone secretagogue receptor type 1, sequence (Q92847 whole entry): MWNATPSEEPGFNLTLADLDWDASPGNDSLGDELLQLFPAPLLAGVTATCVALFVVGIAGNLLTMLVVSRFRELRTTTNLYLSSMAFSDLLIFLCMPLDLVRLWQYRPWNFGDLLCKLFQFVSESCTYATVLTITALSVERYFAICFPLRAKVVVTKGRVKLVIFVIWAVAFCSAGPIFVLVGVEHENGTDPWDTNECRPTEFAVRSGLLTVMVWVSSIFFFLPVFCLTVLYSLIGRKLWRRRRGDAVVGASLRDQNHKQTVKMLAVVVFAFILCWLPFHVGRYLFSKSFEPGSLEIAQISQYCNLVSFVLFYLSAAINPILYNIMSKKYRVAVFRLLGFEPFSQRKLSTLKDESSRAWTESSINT
row,SMILES,IC50 [µM]
1,CN(C)c1ccc(N2C(=O)[C@H](CCc3ccccc3)N(Cc3ccc(-c4ccccc4-c4nn[nH]n4)cc3)C2=S)cc1,> 100
2,O=C1[C@H](CCc2ccccc2)N(Cc2ccc(-c3ccccc3-c3nn[nH]n3)s2)C(=O)N1CCCN1CCCCC1,15
3,O=C1[C@H](CCc2ccccc2)N(Cc2ccc(-c3ccccc3-c3nn[nH]n3)cc2)C(=S)N1CCCN1CCOCC1,45
4,CN(C)CCCN1C(=O)[C@H](CCc2ccccc2)N(Cc2ccc(-c3ccccc3-c3nn[nH]n3)cc2)C1=S,8.2
5,NCCCN1C(=O)[C@H](CCc2ccccc2)N(Cc2ccc(-c3ccccc3-c3nn[nH]n3)cc2)C1=O,> 100
6,O=C1[C@H](Cc2c[nH]c3ccccc23)N(Cc2ccc(-c3ccccc3-c3nn[nH]n3)cc2)C(=O)N1C1CCNCC1,50
7,CN(C)C(=O)CCN1C(=O)[C@H](CCc2ccccc2)N(Cc2ccc(-c3ccccc3-c3nn[nH]n3)cc2)C1=O,> 100
8,CN(C)CCCN1C(=O)[C@H](Cc2ccccc2)N(Cc2ccc(-c3ccccc3-c3nn[nH]n3)cc2)C1=S,35
9,CN(C)CCCN1C(=O)[C@H](c2ccccc2)N(Cc2ccc(-c3ccccc3-c3nn[nH]n3)cc2)C1=S,35

# The next compounds have a lower IC50 than those just listed; values first:
row,IC50 [µM],SMILES
1,4,CN(C)CCCN1C(=O)[C@H](CCc2ccccc2)N(Cc2ccc(-c3ccccc3-c3nn[nH]n3)cc2)C1=O
2,1.6,O=C1[C@H](CCc2ccccc2)N(Cc2ccc(-c3ccccc3-c3nn[nH]n3)cc2F)C(=O)N1CCCN1CCCCC1
3,1.3,O=C1[C@H](CCc2ccccc2)N(Cc2cc(-c3ccccc3-c3nn[nH]n3)cs2)C(=O)N1CCCN1CCCCC1
4,1.1,O=C1[C@H](CCc2ccccc2)N(Cc2ccc(-c3ccccc3-c3nn[nH]n3)cc2)C(=O)N1CCCN1CCCC1
5,0.6,O=C1[C@H](CCc2ccccc2)N(Cc2ccc(-c3ccccc3-c3nn[nH]n3)cc2)C(=O)N1CCCN1CCCCC1

# Source: ChEMBL document CHEMBL1146820, “Parallel solid-phase synthesis of disubstituted (5-biphenyltetrazolyl) hydantoins and thiohydantoins targeting the growth hormone secretagogue receptor” (Bioorg Med Chem Lett, 2004)
